Results of several laboratories.
Each line is one published result; the experiments were not run side by side.
PIK3CD: Phosphatidylinositol 4,5-bisphosphate 3-kinase catalytic subunit delta isoform (PIK3CD, Homo sapiens, UniProt O00329)

`C#Cc1cc(-c2cc(Nc3nc(N[C@@H](C)c4ccc(F)cn4)ncc3Cl)n[nH]2)ccc1C=O` has an inhibition of 29.3% (PIK3CD; enzyme activity; inhibitor; 0.2 µM).
`COc1ccc2[nH]c3c4[nH]c5ccc(OC)cc5c4c4c(c3c2c1)C(=O)NC4=O` has a remaining binding of 64% (PIK3CD; binding; 1 µM).
The remaining binding of `CCCCC(=O)Nc1ccc(-c2ccc3ncn(CCC)c(=O)c3c2)cn1` is reported as 100% (PIK3CD; binding; competition with immobilised ligand; 0.5 µM).
`CO[C@@H]1[C@H](N(C)C(=O)c2ccccc2)C[C@H]2O[C@]1(C)n1c3ccccc3c3c4c(c5c6ccccc6n2c5c31)C(=O)NC4` gave an inhibition of 0% (PIK3CD; enzyme activity; inhibitor; 1 µM).
`C1=C/COCc2cc(ccc2OCCN2CCCC2)Nc2nccc(n2)-c2cccc(c2)COC/1` gave a remaining binding of 30% (PIK3CD; binding; 0.1 µM).
The remaining signal of `C[C@H]1CC[C@H](n2c3cnccc3c3cnc(Nc4ccc5c(n4)CCN(C(=O)CO)C5)nc32)CC1` is reported as 87% (PIK3CD; cell-free assay; 1 µM).
`CC(C)S(=O)(=O)c1ccc2nccc(Nc3ccc4sc(C5CCCC5)nc4c3)c2c1` has an activity vs control of 91% (Phosphatidylinositol 4,5-bisphosphate 3-kinase catalytic subunit delta isoform, with p85 (PIK3CD, Homo sapiens, UniProt O00329); enzyme activity; inhibitor; 1 µM).
`C=CC(=O)N1CCC([C@@H]2CCNc3c(C(N)=O)c(-c4ccc(Oc5ccccc5)cc4)nn32)CC1` has an inhibition of 11% (PIK3CD; enzyme activity; inhibitor; 1 µM).
`Cc1cc(O)c(-c2ccc([C@@H](C)CN(C)C)cc2)c2c1[nH]c(=O)c1sccc12` gave an inhibition of -6.12% (PIK3CD; enzyme activity; inhibitor; 0.1 µM).
